TRPC4 inh: blocks the mouse TRPC4 cation channel; Q9QUQ5; HEK293 TRPC4beta/mu-opioid, DAMGO-evoked Fluo4 calcium flux; stronger effect = lower value; B-score at 10 µM; 300,000 tested, 0.39% active; AID 2247;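 active = B-score over 3 SD under the library average, no early fluorescence shift, positive overall ratio signal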
Target sequence (Q9QUQ5 whole entry, looked up): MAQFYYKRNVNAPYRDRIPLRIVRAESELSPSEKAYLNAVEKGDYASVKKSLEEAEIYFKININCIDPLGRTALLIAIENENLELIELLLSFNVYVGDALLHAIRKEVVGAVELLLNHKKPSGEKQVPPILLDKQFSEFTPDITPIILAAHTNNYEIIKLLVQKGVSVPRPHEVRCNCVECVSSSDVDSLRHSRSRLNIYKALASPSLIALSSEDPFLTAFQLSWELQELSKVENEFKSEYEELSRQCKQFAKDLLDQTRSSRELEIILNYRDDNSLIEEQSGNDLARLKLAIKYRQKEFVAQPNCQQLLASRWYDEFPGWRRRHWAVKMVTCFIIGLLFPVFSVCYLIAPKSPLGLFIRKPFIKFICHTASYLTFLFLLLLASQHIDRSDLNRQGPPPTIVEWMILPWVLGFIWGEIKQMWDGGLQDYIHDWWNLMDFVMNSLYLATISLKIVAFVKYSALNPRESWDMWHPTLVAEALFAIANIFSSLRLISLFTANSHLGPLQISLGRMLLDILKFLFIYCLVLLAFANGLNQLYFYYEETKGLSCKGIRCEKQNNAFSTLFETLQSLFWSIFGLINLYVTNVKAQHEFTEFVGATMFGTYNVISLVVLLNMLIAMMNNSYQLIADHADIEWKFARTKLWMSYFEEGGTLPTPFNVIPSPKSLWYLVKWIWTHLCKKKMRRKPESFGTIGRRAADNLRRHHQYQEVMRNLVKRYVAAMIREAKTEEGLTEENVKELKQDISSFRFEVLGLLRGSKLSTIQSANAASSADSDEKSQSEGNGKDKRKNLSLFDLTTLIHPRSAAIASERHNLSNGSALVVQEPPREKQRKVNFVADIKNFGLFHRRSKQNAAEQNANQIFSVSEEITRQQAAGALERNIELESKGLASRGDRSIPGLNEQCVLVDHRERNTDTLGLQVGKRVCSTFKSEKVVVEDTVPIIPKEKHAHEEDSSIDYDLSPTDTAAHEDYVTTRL
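System: stable TRPC4beta/mu-opioid receptor HEK293 cells; Dosing: single-point compound dosing; Measured by: Fluo4 Ca2+ flux fluorescence; Read-out basis: per-well B score of integrated baseline-normalized Fluo4 ratio.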
TRPC6 inhibitor: blocks the mouse TRPC6 cation channel; Q61143; HEK293-TRPC6, membrane potential dye, ACh-evoked depolarization; stronger effect = lower value; B-score at 10 µM; 310,000 tested, 1.1% active; AID 2553;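 active = B-score under library mean minus 3 SD, initial fluorescence not abnormally high, positive integrated signal ratio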;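 also: B-score derived from integrated fluorescence ratio over the kinetic read; more negative B-score means stronger inhibition of depolarization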
TRPC6 activator: activates the mouse TRPC6 cation channel; Q61143; HEK293-TRPC6 membrane potential dye fluorescence; stronger effect = higher value; B-score at 10 µM; 310,000 tested, 0.13% active; AID 2550;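 active = B-score of the integrated fluorescence ratio above library mean plus 3 SD, and starting fluorescence ratio within library mean plus 5 SD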;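 also: higher score means more depolarization so channel activation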
TRPC4 agonist: activators of mouse TRPC4 channel | HEK293 TRPC4beta/mu-opioid, Fluo4 calcium fluorescence; stronger effect = higher value | B-score at 10 µM | AID 2237 | 310,000 tested, 0.49% active | Q9QUQ5;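 active = B-score above 5 SD of library B-scores, and initial fluorescence ratio not above library mean plus 5 SD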;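 also: positive B-score marks a calcium rise read as TRPC4 activation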
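System: HEK293 cells stably co-expressing mouse TRPC4beta and mu-opioid receptor; Schedule: Fluo4 dye loading 45 min at room temperature, 110 s recording; Detection: Fluo4 fluorescence, kinetic; Evaluation: B-scored integrated calcium fluorescence ratio; Controls: buffer (low) and maximal DAMGO (high).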
TRPC4 potent: TRPC4 (mouse) allosteric potentiation. B-score at 10 µM. Q9QUQ5. HEK293 TRPC4beta/mu-opioid, DAMGO EC20, Fluo-4 Ca2+ flux; stronger effect = higher value. 310,000 tested, 0.42% active;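 active = B-score of calcium response area above 5 SD of library B-scores, with initial fluorescence ratio within 5 SD of library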
TRPC4 sel inh 2: second selectivity test of TRPC6 inhibitors: effect on mouse TRPC4. shares compounds with TRPC6 inhibitor. HEK293 TRPC4/MOR, membrane potential dye fluorescence; channel activated by saturating DAMGO dose. inhibition, % at 10 µM. 920 tested, 42% active;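 active = compounds whose fluorescence signal differed from control wells by over 3 SD, either direction, in both duplicate plates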
TRPC4 spec: selectivity of TRPC6 inhibitors: effect on mouse TRPC4. shares compounds with TRPC6 inhibitor. HEK293 TRPC4/mu-opioid, membrane potential fluorescence. activity change, negative = inhibition, % at 10 µM. 920 tested, 61% active;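 active = rise or fall in signal beyond 3 SD of buffer-only wells in both replicate plates, either sign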;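 also: integrated kinetic ratio of fluorescence range over baseline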
HEK293 MPD ctr 2-1: second counter-screen for TRPC6 inhibitors: parental HEK293 cells; shares compounds with TRPC6 inhibitor; parental HEK293 membrane potential dye fluorescence; maximal acetylcholine challenge after compound addition; signal change vs control, % at 10 µM; 920 tested, 31% active;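 active = membrane potential signal moving either way by over 3 SD of the maximum-effect control, in both duplicate plates, meaning non-specific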
HEK293 MPD ctr-1: counter-screen for TRPC6 inhibitors: effect in parental HEK293 cells; AID 2780; membrane potential signal change, % at 10 µM; 920 tested, 60% active; parental HEK293 membrane potential dye fluorescence; shares compounds with TRPC6 inhibitor;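 active = membrane potential signal shifting up or down by more than 3 SD of buffer-only wells, on both duplicate plates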
HEK293 MPD ctr-2: parental HEK293 nonspecific activity of TRPC6 modulators | membrane potential signal change, % at 10 µM | membrane potential dye fluorescence | 2,400 tested, 51% active | shares compounds with TRPC6 inhibitor;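 active = membrane potential signal moves up or down beyond 5 SD from buffer-only wells, on both duplicate plates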
HEK293 MPD ctr 2-2: second check of TRPC6 modulator effects in parental HEK293 cells. shares compounds with TRPC6 inhibitor. membrane potential dye fluorescence; after compound, maximal acetylcholine stimulation. AID 488926. 2,400 tested, 14% active. inhibition, % at 10 µM;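 active = membrane potential signal drops by more than 5 SD from the mean control signal, in both duplicate plates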
TRPC4/MOR mod: tests whether TRPC6 modulators also affect mouse TRPC4. shares compounds with TRPC6 inhibitor. HEK293 TRPC4/mu-opioid, membrane potential fluorescence. percent change from control (negative = decrease, positive = increase), % at 10 µM. 2,400 tested, 69% active. AID 488927;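 active = membrane potential signal moved up or down beyond 5 SD of buffer control wells, in both duplicate plates, actives on both sides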
TRPC4 ctr inh 2: second selectivity test of TRPC6 modulators against mouse TRPC4. shares compounds with TRPC6 inhibitor. HEK293 TRPC4/mu-opioid, membrane potential dye fluorescence; stimulated with maximal-effect DAMGO. inhibition, % at 10 µM. 2,400 tested, 55% active. AID 488928;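 active = drop in membrane potential signal beyond 5 SD of the control wells in both duplicate plates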;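 also: TRPC4 counter screen for TRPC6 hits run under conditions tuned for TRPC6 not TRPC4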
TRPC6 block conf: confirmation of mouse TRPC6 inhibitors | shares compounds with TRPC6 inhibitor | HEK293-TRPC6, membrane potential dye, ACh-evoked depolarization | inhibition, % at 10 µM | 3,300 tested, 43% active | AID 488960;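 active = fluorescence ratio falls more than 5 SD below the full-stimulation control mean, in both duplicate runs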;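 also: integrated fluorescence ratio of peak minus minimum over baseline after agonist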
TRPC6 act confirm: confirmation of mouse TRPC6 activators. activation, % at 10 µM. 2,800 tested, 11% active. shares compounds with TRPC6 inhibitor. AID 488961. HEK293-TRPC6 membrane potential dye fluorescence, FDSS;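 active = ratio signal rise beyond 5 SD above unstimulated control wells' mean, seen in both duplicate runs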
Of the large screens only hits and unclear results are named; the others gave an inactive call (follow-up assays come after a bar, where shown). Compounds with a hit are over-represented: about 2.3% of the library has one in this group of screens.

CC(C)c1cc(C(=O)N2CCCC(N3CCN(c4ccccc4F)CC3)C2)nc(N)n1 (stereo unspecified)	none
CN(C)CCCN1c2ccccc2Sc2ccc(C(F)(F)F)cc21	TRPC6 inhibitor -7.2 | TRPC4 sel inh 2 70% | TRPC4 spec 1.5% | HEK293 MPD ctr 2-1 inactive | HEK293 MPD ctr-1 inactive | TRPC6 block conf inactive | TRPC6 act confirm inactive
COc1ccc(-c2nn(-c3ccccc3C)cc2CNC(C)Cn2cncn2)cc1F (stereo unspecified)	none
CN1C2CCC1CC(OC(c1ccccc1)c1ccccc1)C2 (stereo unspecified)	TRPC6 inhibitor -7.1 | TRPC4 sel inh 2 68% | TRPC4 spec 19% | HEK293 MPD ctr 2-1 inactive | HEK293 MPD ctr-1 14% | TRPC6 block conf 69%
Cc1cccc(OCc2nnc(SCc3cc(=O)n4cc(Br)ccc4n3)o2)c1	TRPC6 inhibitor -8 | TRPC4 sel inh 2 inactive | TRPC4 spec 0.1% | HEK293 MPD ctr 2-1 inactive | HEK293 MPD ctr-1 0.6% | TRPC6 block conf inactive | TRPC6 act confirm inactive
C#CC[N+](C)(C)CCCCCCCCCCCC	TRPC6 inhibitor -5.13 | HEK293 MPD ctr-2 inactive | HEK293 MPD ctr 2-2 inactive | TRPC4/MOR mod 19.0% | TRPC4 ctr inh 2 45.0% | TRPC6 block conf 60.0%
CCn1cnc2cc(NCc3ccc(C)cc3)ccc21	none
Cc1ccc(C)c(CS(=O)(=O)c2cn(CC(=O)N3CCCCC3)c3ccccc23)c1	TRPC6 activator 12 | HEK293 MPD ctr-2 inactive | HEK293 MPD ctr 2-2 inactive | TRPC4/MOR mod inactive | TRPC4 ctr inh 2 inactive | TRPC6 act confirm 44%
CCOC(=O)c1c(CSc2ccccc2)n(C)c2ccc(O)c(CN3CCOCC3)c12	TRPC6 inhibitor -5.46 | HEK293 MPD ctr-2 inactive | HEK293 MPD ctr 2-2 inactive | TRPC4/MOR mod inactive | TRPC4 ctr inh 2 55.0% | TRPC6 block conf 36.5% | TRPC6 act confirm inactive
Nc1nc(Nc2ccccc2)nc2ccccc12	TRPC6 inhibitor -22 | HEK293 MPD ctr-2 -200% | HEK293 MPD ctr 2-2 90% | TRPC4/MOR mod -46% | TRPC4 ctr inh 2 86% | TRPC6 block conf 86% | TRPC6 act confirm inactive
Cc1ccccc1NC(=S)N(Cc1cccs1)C1CCCC1	none
O=C(NCc1ccc(N2CCCC2=O)cc1)C1CCC(=O)N(Cc2ccccc2F)C1 (stereo unspecified)	none
CCOC(=O)c1cnc2c(C(=O)OC)cccc2c1NCc1cccnc1	TRPC6 inhibitor -6.16 | HEK293 MPD ctr-2 inactive | HEK293 MPD ctr 2-2 inactive | TRPC4/MOR mod 14.5% | TRPC4 ctr inh 2 inactive | TRPC6 block conf inactive | TRPC6 act confirm inactive
Cc1cc(N2CCN(C)CC2)nc2ccc(NC(=O)CCC(=O)N3CCN(c4ccc([N+](=O)[O-])cc4)CC3)cc12	TRPC6 activator 12.1 | HEK293 MPD ctr-2 237.0% | HEK293 MPD ctr 2-2 inactive | TRPC4/MOR mod 44.5% | TRPC4 ctr inh 2 inactive | TRPC6 block conf inactive | TRPC6 act confirm 84.5%
CC(C)c1cccc(C(C)C)c1OCCCCN1CCCC1	none
NCC12CC3CC(C1)CC(c1ccc(Br)cc1)(C3)C2	TRPC6 inhibitor -8.56 | TRPC4 sel inh 2 43.5% | TRPC4 spec -10.2% | HEK293 MPD ctr 2-1 inactive | HEK293 MPD ctr-1 -178.5% | TRPC6 block conf 62.4% | TRPC6 act confirm inactive
CCOC(=O)c1cnc2c(C(F)(F)F)cccc2c1NCCCN1CCOCC1	TRPC6 inhibitor -7.15 | HEK293 MPD ctr-2 -185.0% | HEK293 MPD ctr 2-2 inactive | TRPC4/MOR mod -34.5% | TRPC4 ctr inh 2 51.5% | TRPC6 block conf inactive | TRPC6 act confirm inactive
O=C(Nc1nc2ccc(Cl)cc2s1)c1ccc(N2CCCCC2)c([N+](=O)[O-])c1	none
Cc1sc(NC(=O)c2sc3nc4c(C)cccc4cc3c2N)c(C#N)c1C	TRPC6 activator 13 | HEK293 MPD ctr-2 inactive | HEK293 MPD ctr 2-2 inactive | TRPC4/MOR mod 13% | TRPC4 ctr inh 2 inactive | TRPC6 block conf inactive | TRPC6 act confirm inactive
COc1nc(-c2cccc([N+](=O)[O-])c2)nc2ccccc12	none
CCOC(=O)c1c(C)[nH]c(C)c1C(=O)COC(=O)/C=C/c1cccc(Cl)c1	none
O=C(NC(=S)Nc1nc(-c2ccccc2)cs1)c1cccs1	none
CCCCOc1ccc(C(=O)OC2CC(C)N(C)CC2C)cc1 (stereo unspecified)	TRPC6 activator 15.1 | HEK293 MPD ctr-2 253.0% | HEK293 MPD ctr 2-2 inactive | TRPC4/MOR mod 49.5% | TRPC4 ctr inh 2 47.5% | TRPC6 block conf inactive | TRPC6 act confirm 120.0%
O=C(OCc1ccc(C(=O)c2ccccc2)cc1)c1cccc(-c2nnc(-c3ccccc3)o2)c1	none
CC(=O)[C@H]1[C@@H]2C(=O)N(c3cccc(Cl)c3)C(=O)[C@@H]2[C@H]2c3ccccc3C=CN21	none
CC(C)c1ccc(NC(=O)CN2C(=O)c3ccccc3S2(=O)=O)cc1	none
CNC(=O)c1ccc(OC2CSC2)cc1	none
O=C(CN1C(=O)COc2ccccc21)NCCN1CCC(Cc2ccccc2)CC1	none
